Activity calls are given as the source filed them. No cut-off for these calls is given here.
Key:
A-375 [1] = test: Antitumor activity against human A-375 cells xenografted in Balb/c nude mouse assessed as reduction in cell invasion at 25 mg/kg, ip administered 3 times a week for 3 weeks measured post last dose; type: functional, organism-based
Outline: (§1)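 Balb/c nude mice given 10×10^6 A375 cells in PBS subcutaneously in the right flank under isoflurane. Groups of 6-12 allocated on Day 14 at 110-130 mm^3 mean tumor volume; dosed ip for three weeks. Drug in DMSO/Tween 80 (1:1) diluted with saline; vehicle DMSO/Tween 80/saline (1:1:8). Tumors fixed in buffered 3.7% formalin and read blind by a veterinary pathologist after mid-sagittal section.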

A-375 [2] = test: Antiproliferative activity against human A-375 cells assessed as reduction in cell viability measured after 96 hrs by MTT assay; type: functional, cell-based; conditions: Homo sapiens, A-375, 96 h
Outline: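 A375 cells in RPMI-1640 with 10% heat-inactivated FBS, 2 mM L-glutamine and antibiotics, 37°C, 5% CO₂. Seeded at 5000 cells/well and attached overnight, then exposed to 10⁻⁵–3.2.10⁻⁹ M in 0.15% DMSO/medium for 96 h. MTT at 0.5 mg/ml final for 4 h, formazan dissolved in 10% SDS/0.01 M HCl, OD 570 nm. At least three experiments in triplicate; IC50 from sigmoidal dose–response curves.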

A-375 [3] = test: Antitumor activity against human A-375 cells xenografted in Balb/c nude mouse assessed as change in tumor inflammation at 30 mg/kg, ip administered 5 times a week for 3 weeks measured post last dose by trichrome staining based histopathological analysis; type: functional, organism-based; outline: as §1
[4] = Toxicity in Balb/c nude mouse xenografted with human A-375 cells assessed as effect on liver pathology at 75 mg/kg, ip administered 3 times a week during first week and twice a week for 2 week measured post last dose by pathological analysis; type: organism-based; conditions: in vivo, 504 h, time 3 weeks
Outline: (§2)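 Balb/c nude mice inoculated s.c. in right flank with 10×10^6 A375 cells in PBS under isoflurane; dosing started once mean tumor volume reached 110-130 mm3, groups allocated Day 14. IP dosing for three weeks; vehicle DMSO/Tween 80 (vol/vol) plus injectable saline (8 vol), solutions made daily. Body weight followed during treatment; gross pathology at study termination; n = 4 mice per group reported.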

[5] = Inhibition of pig brain tubulin polymerization at 5 uM measured after 45 mins by turbidimetry based spectrophotometric method relative to control; type: tissue-based, Sus scrofa; conditions: 0.75 h
A-375 [6] = test: Antitumor activity against human A-375 cells xenografted in Balb/c nude mouse assessed as reduction in mitotic index at 25 mg/kg, ip administered 3 times a week for 3 weeks measured post last dose; type: functional, organism-based; outline: as §1
A-375 [7] = test: Antitumor activity against human A-375 cells xenografted in Balb/c nude mouse assessed as reduction in tumor weight at 30 mg/kg, ip administered 5 times a week for 3 weeks measured post last dose; type: functional, organism-based; outline: as §1
[8] = Toxicity in Balb/c nude mouse xenografted with human A-375 cells assessed as reduction in body weight at 75 mg/kg, ip administered 3 times a week during first week and twice a week for 2 week; type: organism-based; conditions: in vivo, 504 h, time 3 weeks; outline: as §2
A-375 [9] = test: Antitumor activity against human A-375 cells xenografted in Balb/c nude mouse assessed as reduction in cell invasion at 30 mg/kg, ip administered 5 times a week for 3 weeks measured post last dose; type: functional, organism-based; outline: as §1
[10] = Toxicity in Balb/c nude mouse xenografted with human A-375 cells assessed as change in body weight at 30 mg/kg, ip administered 5 times a week for 3 weeks; type: organism-based; conditions: in vivo, 504 h
A-375 [11] = test: Antitumor activity against human A-375 cells xenografted in ip dosed Balb/c nude mouse assessed as reduction in tumor weight administered 3 times a week for 3 weeks measured post last dose; type: functional, organism-based; conditions: dose 25-75 mg/kg
A-375 [12] = test: Antitumor activity against human A-375 cells xenografted in ip dosed Balb/c nude mouse assessed as reduction in tumor size administered 3 times a week for 3 weeks by caliper method; type: functional, organism-based; conditions: dose 25-75 mg/kg
[13] = Toxicity in Balb/c nude mouse xenografted with human A-375 cells assessed as mortality at 75 mg/kg, ip administered 3 times a week during first week and twice a week for 2 week; type: organism-based; conditions: in vivo, 504 h, time 3 weeks; outline: as §2
MeWo = test: Antiproliferative activity against human MeWo cells assessed as reduction in cell viability measured after 96 hrs by MTT assay; type: functional, cell-based
A2058 = test: Antiproliferative activity against human A2058 cells assessed as reduction in cell viability measured after 96 hrs by MTT assay; type: functional, cell-based; conditions: A2058, 96 h
IPC-298 = test: Antiproliferative activity against human IPC-298 cells assessed as reduction in cell viability measured after 96 hrs by MTT assay; type: functional, cell-based; conditions: IPC-298, 96 h
A-375 [14] = test: Antitumor activity against human A-375 cells xenografted in Balb/c nude mouse assessed as vascularization at 30 mg/kg, ip administered 5 times a week for 3 weeks measured post last dose by trichrome staining based histopathological analysis; type: functional, organism-based; outline: as §1
A-375 [15] = test: Antitumor activity against human A-375 cells xenografted in Balb/c nude mouse assessed as change in tumor stroma at 30 mg/kg, ip administered 5 times a week for 3 weeks measured post last dose by trichrome staining based histopathological analysis; type: functional, organism-based; outline: as §1
A-375 [16] = test: Antitumor activity against human A-375 cells xenografted in Balb/c nude mouse assessed as vascularization at 75 mg/kg, ip administered 3 times a week during first week and twice a week for next 2 weeks measured post last dose by trichrome staining based histopathological analysis; type: functional, organism-based; conditions: time 3.0 weeks; outline: as §1
[17] = Toxicity in Balb/c nude mouse xenografted with human A-375 cells assessed as morbidity at 75 mg/kg, ip administered 3 times a week during first week and twice a week for 2 week; type: organism-based; conditions: in vivo, 504 h, time 3 weeks; outline: as §2
[18] = Toxicity in Balb/c nude mouse xenografted with human A-375 cells assessed as adverse effect at 30 mg/kg, ip administered 5 times a week for 3 weeks; type: organism-based; conditions: in vivo, 504 h
A-375 [19] = test: Antitumor activity against human A-375 cells xenografted in Balb/c nude mouse assessed as reduction in tumor size at 25 mg/kg, ip administered 3 times a week for 3 weeks by caliper method relative to control; type: functional; set-up: scale not given: the % may be the effect or the level left; outline: as §1
A-375 [20] = test: Antitumor activity against human A-375 cells xenografted in Balb/c nude mouse assessed as reduction in mitotic index at 30 mg/kg, ip administered 5 times a week for 3 weeks measured post last dose; type: functional, organism-based; outline: as §1
A-375 [21] = test: Antitumor activity against human A-375 cells xenografted in Balb/c nude mouse assessed as reduction in tumor size at 75 mg/kg, ip administered 3 times a week during first week and twice a week for 2 week by caliper method relative to control; type: functional; set-up: scale not given: the % may be the effect or the level left; conditions: time 3 weeks; outline: as §1
A-375 [22] = test: Antitumor activity against human A-375 cells xenografted in Balb/c nude mouse assessed as reduction in tumor size at 30 mg/kg, ip administered 5 times a week for 3 weeks by caliper method; type: functional, organism-based; outline: as §1
[23] = Toxicity in Balb/c nude mouse xenografted with human A-375 cells assessed as pathological changes at 30 mg/kg, ip administered 5 times a week for 3 weeks measured post last dose by histopathological analysis; type: organism-based; conditions: in vivo, 504 h
[24] = Cytotoxicity against human PBMC cells assessed as reduction in cell viability at 0.2 mM measured after 96 hrs by MTT assay; type: cell-based; conditions: 200 µM
A-375 [25] = test: Antitumor activity against human A-375 cells xenografted in Balb/c nude mouse assessed as reduction in cell invasion at 75 mg/kg, ip administered 3 times a week during first week and twice a week for next 2 weeks measured post last dose; type: functional, organism-based; conditions: time 3.0 weeks; outline: as §1

## CNc1nc2ccccc2n2c(-c3ccc(O)c(O)c3)cnc12
A-375 [1]
  Activity: Active
A-375 [2]
  IC50: 3 nM
A-375 [3]
  Activity: inactive
[4]
  Activity: Toxic
[5]
  inhibition (INH): Not Active
A-375 [6]
  Activity: Active
A-375 [7]
  Activity: Active
[8]
  Activity: Toxic
A-375 [9]
  Activity: Active
[10]
  Activity: Non-Toxic
A-375 [11]
  Activity: Dose-dependent effect
A-375 [12]
  Activity: Dose-dependent effect
[13]
  Activity: Toxic
MeWo
  IC50: 3 nM
A2058
  IC50: 4 nM
IPC-298
  IC50: 40 nM
A-375 [14]
  Activity: inactive
A-375 [15]
  Activity: inactive
A-375 [16]
  Activity: inactive
[17]
  Activity: Toxic
[18]
  Activity: Non-Toxic
A-375 [19]
  Activity: 50%
A-375 [20]
  Activity: Active
A-375 [21]
  Activity: 80%
A-375 [22]
  Activity: Active
[23]
  Activity: Non-Toxic
[24]
  Activity: Non-Toxic
A-375 [25]
  Activity: Active

Source: ChEMBL document CHEMBL4732121, “Imidazo[1,2-a]quinoxalines for melanoma treatment with original mechanism of action” (Eur J Med Chem, 2021)
